An excerpt weighted towards active compounds, which were near 4.8% of everything screened.
Mot1-301 SUMO: yeast Mot1-301 growth rescue at high temperature, primary screen, SUMOylation pathway inhibitor project, S. cerevisiae, ATP luminescence, 38.5C; S. cerevisiae Mot1-301 growth rescue; percent above DMSO median, 100 means doubled; growth rescue, % at 18.8 µM; hit rate 1% among 320,000; AID 2716, 2010;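 active = every valid replicate shows activation above 250% relative to neutral control wells; inactive = the rest, any valid replicate at or below 250%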
T cruzi repl: inhibitors of intracellular T. cruzi growth, primary screen, luminescence, NIH3T3 host cells | T. cruzi beta-gal in NIH3T3, 90 h | inhibition, % (concentration not given with the values) | AID 1885, 2009 | hit rate 1.4% among 300,000;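 active = mean inhibition across valid replicates above about 55%, limit read from the data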;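 also: signal also drops with host cell toxicity which is not excluded here; higher percent means less beta-gal luminescence so fewer parasites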
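System: Mouse NIH/3T3 fibroblasts infected with β-gal-expressing T. cruzi Tulahuen C4 | Quantity: NIH/3T3 cells, 5,000 per well | Reagent: 5000 reporter trypomastigotes per well | Dosing: Compound pinned at 50 nL/well, DMSO | Schedule: 3 h host attachment, then at least 90 h co-culture | Detection: GalScreen luminescence, 60 min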
WT yeast gro inh: growth inhibition of WT strain, primary screen, mitochondrial fusion inhibitor project, WT and mutant strains, chemical genetic. AID 1362, 2008. hit rate 2.1% among 190,000. inhibition, % at 10 µM. mitochondrial fusion phenotypic screen; in the data active = inhibition above about 58%; tested in S. cerevisiae
CSC inhib: cancer stem cell viability inhibitors, primary screen, luminescence. cancer stem cell-like cells viability. inhibition, % at 7.5 µM. hit rate 1.1% among 300,000; in the data active = inhibition above about 75%; tested in HMLE shEcad cells
Beta cell apopt: inhibitors of cytokine-induced beta cell apoptosis, primary screen, luminescence | INS-1E cytokine-induced death, ATP luminescence, 48 h; percent of positive-control rescue, neutral wells zero | protection from apoptosis, % (test concentration not listed) | hit rate 0.8% among 300,000;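 active = Every replicate reaches about 75%, or at least half do and their mean reaches it too, limit read from the data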;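 also: higher means more ATP so stronger rescue from cytokine killing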
Efflux pump inh: inhibitors of Candida efflux pumps in yeast, primary screen, S. cerevisiae, Nile Red, multiplex; inhibition, % at 10 µM; AID 485275, 2010; S. cerevisiae Candida pump triplex; hit rate 0.44% among 330,000;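 active = plate passing quality check with inhibition over a set limit, or well fluorescence over plate mean plus 4 SD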;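 also: Nile Red retained in pooled yeast measured as flow cytometry median fluorescence; higher means more Nile Red kept so more efflux inhibition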
Yeast cmpd fluor: compound fluorescence in yeast efflux pump counter-screen; shares compounds with Efflux pump inh; S. cerevisiae AD/pABC3, flow cytometry; hit rate 4% among 1,700; fluorescence ratio to DMSO, % at 10 µM;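 active = fluorescence ratio to DMSO above its plate's cutoff, the plate mean ratio plus 5 SD, cut at about 210% in these data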;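 also: unstained yeast with no Nile Red so the signal is compound autofluorescence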
Mdr1 pump inh: inhibitors of Candida albicans Mdr1 efflux, confirmation, flow cytometry, singleplex, Cherry Pick1 set. shares compounds with Efflux pump inh. S. cerevisiae AD/CaMDR1, Nile Red efflux. inhibition, % at 10 µM. hit rate 1% among 1,700. AID 588518, 2011; in the data active = inhibition above about 26%;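 also: higher means more Nile Red retained so more efflux inhibition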
CaCdr2 efflux inh: inhibitors of Candida albicans Cdr2 efflux pump, confirmation, S. cerevisiae AD/CaCDR2, flow cytometry, cherry pick 1, singleplex. shares compounds with Efflux pump inh. Nile Red retention ratio vs DMSO, % at 10 µM. AID 588520, 2011. hit rate 4% among 1,700. Nile Red retention; in the data active = Nile Red retention ratio vs DMSO above about 190%;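 also: higher ratio means more blocking of Cdr2 efflux of the dye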
Cdr1 pump inh: inhibitors of Candida albicans Cdr1 efflux pump, confirmation, S. cerevisiae AD/CaCDR1, flow cytometry, cherry pick 1, singleplex; shares compounds with Efflux pump inh; Nile Red efflux; inhibition, % at 10 µM; hit rate 1% among 1,700; AID 588522, 2011;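 active = inhibition above the screen-wide mean plus twice its standard deviation, cut at about 32% in these data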
A number is an active result; - = inactive; . = no result shown; + = active, no number.

SMILES	Mot1-301 SUMO	T cruzi repl	WT yeast gro inh	CSC inhib	Beta cell apopt	Efflux pump inh	Yeast cmpd fluor	Mdr1 pump inh	CaCdr2 efflux inh	Cdr1 pump inh
Cc1c2ccncc2cc2c1[nH]c1ccccc12	.	.	.	.	.	.	-	-	-	-
CC(C)n1cc(/C=N/NC(=O)COc2cccc3cccnc23)c2ccccc21	-	-	-	-	-	3.1	-	-	-	-
Cc1ccccc1N(CC(=O)Nc1ccc(S(=O)(=O)N2CCOCC2)cc1)S(C)(=O)=O	-	-	-	-	-	-	.	.	.	.
Nc1cc(-c2ccc(Cl)cc2)nn1-c1ccccc1	-	-	-	-	-	-	.	.	.	.
CC(=O)N1CCOc2ccc(S(=O)(=O)N3CCC(C(=O)Nc4ccc(F)cc4)CC3)cc21	-	-	.	-	-	-	.	.	.	.
C/C(Cl)=C\C[N+](C)(C)CC(=O)OCCc1ccccc1	-	-	.	-	-	0.5	-	-	-	-
C[C@@]12C(=O)Nc3cc(Cl)ccc3C(=O)N1[C@H]1c3cc(Cl)ccc3OC[C@@H]1[C@@H]2c1ccccc1	-	.	.	.	-	-	-	-	-	-
CC(Sc1nc(N)cc(N)n1)C(=O)NCCC1=CCCCC1 (stereo not given)	-	.	.	-	-	-	.	.	.	.
COc1ccc(OCCSc2nnc(CCNC(=O)c3ccc(OC)cc3)n2C)cc1	-	-	-	-	-	24	-	-	-	-
CC1(C)CC2(CC(c3cccs3)c3cc(Cl)c(O)cc3O2)NC(=S)N1 (stereo not given)	-	-	-	-	-	53	-	75	-	-
CCOC(=O)c1c(-c2ccccc2)csc1NC(=O)c1cc(-c2ccccc2OC)on1	-	-	.	-	-	0.7	-	-	-	-
Nc1ncnc2c1nc(N1CCCCC1)n2[C@@H]1O[C@H](CO)[C@@H](O)[C@H]1O	-	.	.	-	-	2.3	-	-	-	-
COc1ccccc1N1CC(C)(C)C(=O)N(C(=O)c2ccc(C)cc2)C1=S	-	-	.	-	-	-	.	.	.	.
Cc1cccc(Nc2ncccc2C(=O)NCc2cccs2)c1C	-	-	-	-	-	-	.	.	.	.
CC1(C)CC(=O)C(C=Nc2ccc3cn[nH]c3c2)=C(O)C1	-	-	-	-	-	-	.	.	.	.
Cc1c(C(=O)C(=O)N2CCCc3ccccc32)c2ccccc2n1C	-	-	-	-	-	-	.	.	.	.
O=C(NC1CCCC1)c1ccc(CSc2nc3ccncc3n2Cc2ccc(F)cc2)cc1	-	-	-	-	-	-	.	.	.	.
O=C1C(Cl)=C(Nc2ccc3cn[nH]c3c2)C(=O)c2ccccc21	-	59	.	109	110	0.7	-	-	-	-
COc1ccc(Cl)cc1S(=O)(=O)Nc1ccc2c(c1)n(C)c(=O)n2C	-	.	.	-	-	-	.	.	.	.
CCOc1ccc(OCC)c(NS(=O)(=O)c2ccc3c(c2)CCN3C(=O)C2CCC2)c1	-	-	-	-	-	-	-	-	-	-
CCOc1cc(CN2CCN(c3ncccn3)CC2)ccc1OC	-	-	.	-	-	-	.	.	.	.
COc1ccc(CCn2c(=S)[nH]c3ccc(N4CCOCC4)cc3c2=O)cc1OC	-	-	-	-	-	-	.	.	.	.
CN(C)c1ccc(/C=N/NC(=O)c2nnn(-c3nonc3N)c2COc2ccc(F)cc2)cc1	-	-	.	-	-	-	-	-	-	-
O=C(NC(=S)Nc1ccc2[nH]c(=O)[nH]c2c1)c1ccccc1Cl	-	-	.	-	-	6.2	-	-	-	-
Cc1c(OC(C)C(=O)NCc2ccccn2)ccc2c3c(c(=O)oc12)CCCC3 (stereo not given)	-	-	.	-	.	1.8	-	-	-	-
SMILES	Mot1-301 SUMO	T cruzi repl	WT yeast gro inh	CSC inhib	Beta cell apopt	Efflux pump inh	Yeast cmpd fluor	Mdr1 pump inh	CaCdr2 efflux inh	Cdr1 pump inh
Cc1cc(O)c(C(C)C)cc1C1(c2cc(C(C)C)c(O)cc2C)OC(=O)c2ccccc21	-	77	.	150	-	1.2	-	-	-	-
O=C(NC1CCCc2ccccc21)c1cncc(Br)c1 (stereo not given)	-	-	-	-	-	3.4	-	-	-	-
Cn1c(O)c(/C=C2\C=Nc3ccccc32)sc1=Nc1ccc(C(=O)O)cc1	-	-	.	-	-	-	.	.	.	.
O=C(Cn1c2ccccc2c(=O)c2ccccc21)Nc1ccccc1F	-	-	-	-	-	17	-	-	-	-
Cc1ccc2nc(-c3ccsc3)c(NC3CCCC3)n2c1	.	-	-	-	-	-	.	.	.	.
CCCOC(=O)c1ccc(NC(=O)C2C3CCC(C3)C2C(=O)O)cc1 (stereo not given)	-	-	-	-	-	15.2	-	-	-	-
COc1ccccc1/C=c1\sc2nc(-c3ccccc3OC)nn2c1=O	-	.	-	.	-	-	-	-	-	-
Cc1ccc2c(Cn3ccnc3)cc(=O)oc2c1C	-	-	.	-	-	-	.	.	.	.
O=C(C1CCC1)N1CCc2cc(S(=O)(=O)NCCCN3CCCCC3)ccc21	-	-	.	-	-	-	.	.	.	.
O=C(CN(C(=O)c1cc2c(s1)CCC2)C1CCCC1)NCc1cccs1	-	-	-	-	-	-	.	.	.	.
Cc1cc(C)n2nc(C(=O)NC3CCCc4ccccc43)nc2n1 (stereo not given)	.	-	-	-	-	-	.	.	.	.
Cc1cc(NS(=O)(=O)c2c(C)c(C)cc(C)c2C)no1	-	-	.	-	-	-	.	.	.	.
Cc1ccc(-n2nc(C)c(NC(=O)CCl)c2C)cc1	-	-	-	-	-	10.2	-	-	-	-
OCCN1CCN(CC/C=C2/c3ccccc3Sc3ccc(C(F)(F)F)cc32)CC1	-	-	.	-	-	-	-	-	-	-
O=C(CN1C(=O)NC2(CCCc3ccccc32)C1=O)c1ccc(Br)cc1 (stereo not given)	-	-	.	-	-	-	.	.	.	.
S=c1[nH]nc(-c2cccnc2)n1/N=C/c1ccc(Br)s1	-	-	-	-	-	8.0	-	-	-	-
CC(C)Sc1cc(N2CCOCC2)nc(-c2ccc(Cl)cc2)n1	-	-	-	-	-	-	-	-	-	-
O=C(NOCc1ccccc1)c1coc(-c2ccccc2)n1	.	.	.	.	.	1.4	-	-	-	-

High-throughput results deposited in PubChem BioAssay by several laboratories.
